Measured values published in ChEMBL document CHEMBL5724801, “EUbOPEN Chemogenomics Library - Multiplex” (2024).
Where “and” joins values, the source holds several entries; their conditions need not be identical. Identical values can stand only once.

Test system: HEK-293T
Assay: Multiplex assay against HEK293T
Assay type: toxicity, cell-based
Conditions: human
In short: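 Compound was added to live cells that had been stained at seeding with Hoechst33342, BioTracker Green Microtubule Cytoskeleton Dye, MitoTracker Red and Annexin V Alexa Fluor 680, and imaging followed on a CQ1 microscope at 37°C and 5% CO2. CellPathfinder machine-learning gating divided cells into Hoechst high-intensity objects or normal cells, normal cells into healthy, pyknosed or fragmented nuclei, and pyknosed cells into mitotic or apoptotic. Tubulin, mitochondrial-mass and membrane-permeability phenotypes are per cents of healthy-nucleus cells.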

[1] = 12 h, 1 µM, compound concentration 1 uM
[2] = 12 h, 10 µM, compound concentration 10 uM
[3] = 24 h, 1 µM, compound concentration 1 uM
[4] = 24 h, 10 µM, compound concentration 10 uM
[5] = 48 h, 1 µM, compound concentration 1 uM
[6] = 48 h, 10 µM, compound concentration 10 uM

In the case of `Nc1nc(-c2ccco2)c2cnn(Cc3ccccc3F)c2n1`, the “Population Apoptotic (%)” value [1] is reported as 37% and 36%, the “Population Fragmented Nuclei (%)” value [1] is reported as 6% and 5% and the “Population Healthy Nuclei (%)” value [1] is reported as 76% and 81%. The “Population Hoechst High Intensity Objects (%)” value [1] was 9% and 11%, the “Population Membrane Permeable-Phenotype (%)” value [1] was 0% and the “Population Mitochondria Different-Phenotype (%)” value [1] was 58% and 64%. For the same compound, the “Population Mitotic Cells (%)” value [1] was 62% and 63%, the “Population Normal (%)” value [1] was 90% and 88% and the “Population Pyknosed Nuclei (%)” value [1] was 16% and 13%. For the same compound, the “Population Tubulin-Different-Phenotype (%)” value [1] was 41% and 23%, the “Total Cell Count” value [1] was 300 and 404 and the “Population Apoptotic (%)” value [2] was 33% and 40%. The “Population Fragmented Nuclei (%)” value [2] was 7% and 6%, the “Population Healthy Nuclei (%)” value [2] was 73% and 76% and the “Population Hoechst High Intensity Objects (%)” value [2] was 8% and 12%. For the same compound, the “Population Membrane Permeable-Phenotype (%)” value [2] was 0%, the “Population Mitochondria Different-Phenotype (%)” value [2] was 61% and 68% and the “Population Mitotic Cells (%)” value [2] was 66% and 60%. The “Population Normal (%)” value [2] was 91% and 87%, the “Population Pyknosed Nuclei (%)” value [2] was 19% and 17% and the “Population Tubulin-Different-Phenotype (%)” value [2] was 43% and 26%. For the same compound, the “Total Cell Count” value [2] was 306 and 265, the “Population Apoptotic (%)” value [3] was 30% and 28% and the “Population Fragmented Nuclei (%)” value [3] was 7% and 9%. For the same compound, the “Population Healthy Nuclei (%)” value [3] was 77% and 81%, the “Population Hoechst High Intensity Objects (%)” value [3] was 7% and 5% and the “Population Membrane Permeable-Phenotype (%)” value [3] was 0%. For the same compound, the “Population Mitochondria Different-Phenotype (%)” value [3] was 36% and 46%, the “Population Mitotic Cells (%)” value [3] was 69% and 71% and the “Population Normal (%)” value [3] was 92% and 94%. For the same compound, the “Population Pyknosed Nuclei (%)” value [3] was 15% and 9%, the “Population Tubulin-Different-Phenotype (%)” value [3] was 26% and 17% and the “Total Cell Count” value [3] was 396 and 514. The “Population Apoptotic (%)” value [4] was 38% and 35%, the “Population Fragmented Nuclei (%)” value [4] was 11% and the “Population Healthy Nuclei (%)” value [4] was 67%. The “Population Hoechst High Intensity Objects (%)” value [4] was 6% and 10%, the “Population Membrane Permeable-Phenotype (%)” value [4] was 2% and 0% and the “Population Mitochondria Different-Phenotype (%)” value [4] was 52% and 59%. The “Population Mitotic Cells (%)” value [4] was 61% and 64%, the “Population Normal (%)” value [4] was 93% and 89% and the “Population Pyknosed Nuclei (%)” value [4] was 21%. The “Population Tubulin-Different-Phenotype (%)” value [4] was 31% and 23%, the “Total Cell Count” value [4] was 334 and 328 and the “Population Apoptotic (%)” value [5] was 32% and 28%. For the same compound, the “Population Fragmented Nuclei (%)” value [5] was 12% and 14%, the “Population Healthy Nuclei (%)” value [5] was 75% and 78% and the “Population Hoechst High Intensity Objects (%)” value [5] was 3% and 4%. The “Population Membrane Permeable-Phenotype (%)” value [5] was 1%, the “Population Mitochondria Different-Phenotype (%)” value [5] was 31% and 21% and the “Population Mitotic Cells (%)” value [5] was 67% and 71%. The “Population Normal (%)” value [5] was 96% and 95%, the “Population Pyknosed Nuclei (%)” value [5] was 12% and 7% and the “Population Tubulin-Different-Phenotype (%)” value [5] was 18% and 14%. The “Total Cell Count” value [5] was 641 and 769, the “Population Apoptotic (%)” value [6] was 36% and 28% and the “Population Fragmented Nuclei (%)” value [6] was 16% and 13%. For the same compound, the “Population Healthy Nuclei (%)” value [6] was 73% and 74%, the “Population Hoechst High Intensity Objects (%)” value [6] was 7% and the “Population Membrane Permeable-Phenotype (%)” value [6] was 0%. For the same compound, the “Population Mitochondria Different-Phenotype (%)” value [6] was 42% and 43%, the “Population Mitotic Cells (%)” value [6] was 63% and 71% and the “Population Normal (%)” value [6] was 92%. For the same compound, the “Population Pyknosed Nuclei (%)” value [6] was 9% and 12%, the “Population Tubulin-Different-Phenotype (%)” value [6] was 19% and 15% and the “Total Cell Count” value [6] was 412 and 398.
For `CN(C)C(=O)Cn1cc(-c2ccc(-c3cncc4ccccc34)cc2)cn1`, the “Population Apoptotic (%)” value [1] was 52% and 40%, the “Population Fragmented Nuclei (%)” value [1] was 5% and 4% and the “Population Healthy Nuclei (%)” value [1] was 81% and 80%. For the same compound, the “Population Hoechst High Intensity Objects (%)” value [1] was 7% and 2%, the “Population Membrane Permeable-Phenotype (%)” value [1] was 0% and the “Population Mitochondria Different-Phenotype (%)” value [1] was 50% and 58%. For the same compound, the “Population Mitotic Cells (%)” value [1] was 47% and 59%, the “Population Normal (%)” value [1] was 92% and 97% and the “Population Pyknosed Nuclei (%)” value [1] was 12% and 14%. For the same compound, the “Population Tubulin-Different-Phenotype (%)” value [1] was 35% and 23%, the “Total Cell Count” value [1] was 411 and 337 and the “Population Apoptotic (%)” value [2] was 48% and 69%. The “Population Fragmented Nuclei (%)” value [2] was 8%, the “Population Healthy Nuclei (%)” value [2] was 73% and 76% and the “Population Membrane Permeable-Phenotype (%)” value [2] was 0%. For the same compound, the “Population Mitochondria Different-Phenotype (%)” value [2] was 65% and 69%, the “Population Mitotic Cells (%)” value [2] was 51% and 30% and the “Population Normal (%)” value [2] was 93% and 80%. The “Population Pyknosed Nuclei (%)” value [2] was 17% and 15%, the “Population Tubulin-Different-Phenotype (%)” value [2] was 47% and 43% and the “Total Cell Count” value [2] was 264 and 321. For the same compound, the “Population Apoptotic (%)” value [3] was 47% and 40%, the “Population Fragmented Nuclei (%)” value [3] was 10% and 6% and the “Population Healthy Nuclei (%)” value [3] was 79% and 82%. The “Population Hoechst High Intensity Objects (%)” value [3] was 6% and 7%, the “Population Membrane Permeable-Phenotype (%)” value [3] was 0% and the “Population Mitochondria Different-Phenotype (%)” value [3] was 38% and 45%. The “Population Mitotic Cells (%)” value [3] was 52% and 60%, the “Population Normal (%)” value [3] was 93% and 92% and the “Population Pyknosed Nuclei (%)” value [3] was 10%. For the same compound, the “Population Tubulin-Different-Phenotype (%)” value [3] was 24% and 23%, the “Total Cell Count” value [3] was 498 and 355 and the “Population Apoptotic (%)” value [4] was 48% and 45%. The “Population Fragmented Nuclei (%)” value [4] was 9% and 10%, the “Population Healthy Nuclei (%)” value [4] was 75% and the “Population Hoechst High Intensity Objects (%)” value [4] was 6% and 14%. For the same compound, the “Population Membrane Permeable-Phenotype (%)” value [4] was 0%, the “Population Mitochondria Different-Phenotype (%)” value [4] was 65% and 53% and the “Population Mitotic Cells (%)” value [4] was 51% and 54%. For the same compound, the “Population Normal (%)” value [4] was 93% and 85%, the “Population Pyknosed Nuclei (%)” value [4] was 14% and 13% and the “Population Tubulin-Different-Phenotype (%)” value [4] was 44% and 30%. For the same compound, the “Total Cell Count” value [4] was 283 and 362, the “Population Apoptotic (%)” value [5] was 35% and 60% and the “Population Fragmented Nuclei (%)” value [5] was 19% and 11%. The “Population Healthy Nuclei (%)” value [5] was 74% and 82%, the “Population Hoechst High Intensity Objects (%)” value [5] was 8% and 5% and the “Population Membrane Permeable-Phenotype (%)” value [5] was 1% and 0%. For the same compound, the “Population Mitochondria Different-Phenotype (%)” value [5] was 40% and 32%, the “Population Mitotic Cells (%)” value [5] was 64% and 39% and the “Population Normal (%)” value [5] was 91% and 94%. For the same compound, the “Population Pyknosed Nuclei (%)” value [5] was 6% and 5%, the “Population Tubulin-Different-Phenotype (%)” value [5] was 25% and 17% and the “Total Cell Count” value [5] was 554 and 430. The “Population Apoptotic (%)” value [6] was 66% and 59%, the “Population Fragmented Nuclei (%)” value [6] was 23% and the “Population Healthy Nuclei (%)” value [6] was 63% and 70%. The “Population Hoechst High Intensity Objects (%)” value [6] was 11% and 8%, the “Population Membrane Permeable-Phenotype (%)” value [6] was 0% and the “Population Mitochondria Different-Phenotype (%)” value [6] was 56% and 43%. The “Population Mitotic Cells (%)” value [6] was 33% and 40%, the “Population Normal (%)” value [6] was 88% and 91% and the “Population Pyknosed Nuclei (%)” value [6] was 12% and 6%. For the same compound, the “Population Tubulin-Different-Phenotype (%)” value [6] was 30% and 23% and the “Total Cell Count” value [6] was 379 and 429.
